Experimental data as given in paper PMC3603146 (Nature structural & molecular biology, 2012).
Square brackets hold non-standard residues; d marks the D form. Peptide text beside a SMILES is read from it. Lys(Me3) = C[N+](C)(C)CCCC[C@H](N)C(=O)O

How the values were obtained:
[1] = test system: poly (ADP-ribose) PAR polymer; test: Poly; assay type: cell-based; settings: Western analysis
XRCC1 = XRCC1 accumulation at single stranded breaks upon PARP1 inhibitor treatment; assay type: cell-based; settings: low doses of radiation
PHF1 Tudor (WT) = PHF1 Tudor (WT) (Homo sapiens, UniProt O43189); test: NMR 1H,15N HSQC titration of wild type PHF1 Tudor with histone peptides; assay type: binding; settings: for NMR chemical shift / resonance perturbations in PHF1 Tudor: titration of unlabeled peptide into 15N-labeled wild type Tudor
PHF1 Tudor W41A = PHF1 Tudor W41A (Homo sapiens, UniProt O43189, W41A); test: NMR 1H,15N HSQC titration of PHF1 Tudor W41A mutant; assay type: binding; settings: structure of the protein remained intact
Method in brief: (§1)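 Uniformly 15N-labeled mutant PHF1 Tudor (residues 14–87) was GST-purified from E. coli BL21(DE3) pLysS grown in 15NH4Cl M9 (0.5 mM IPTG), tag-cleaved and size-exclusion purified. 1H,15N HSQC spectra were recorded at 600 MHz (cryoprobe) with increasing concentrations of 12-mer histone tail peptides. Kd came from nonlinear least-squares fitting of normalized chemical shift changes versus peptide and protein concentration.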

PHF1 Tudor Y47A = PHF1 Tudor Y47A (Homo sapiens, UniProt O43189, Y47A); test: NMR 1H,15N HSQC titration of PHF1 Tudor Y47A mutant; assay type: binding; settings: structure of the protein remained intact
Method in brief: as §1

GST-fusion PHF1 Tudor = test: Pull-down of GST-fusion PHF1 Tudor with biotinylated histone peptides; assay type: binding, human; settings: biotinylated peptides (H3K4, H3K9, unmodified H3: residues 1–21; H3K27, H3K36: residues 21–44), 50 mM Tris pH 7.5, 150 mM NaCl, 0.05% Nonidet P-40; anti-GST western
Method in brief: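 GST-tagged human PHF1 Tudor (residues 14–87) expressed in E. coli BL21(DE3) pLysS with 0.5 mM IPTG induction, purified on glutathione beads, eluted with 0.05 M reduced glutathione, then size exclusion. The protein was incubated with C-terminally biotinylated peptides (me1/me2/me3 forms) plus streptavidin beads. Beads were washed five times in binding buffer, and bound protein was detected with HRP-conjugated anti-GST monoclonal.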

[2] = test system: Oct4, Nanog, HoxA4 and HoxA11 promoters, mouse ES cells; test: ChIP of H3K27me3 in mouse ES cells expressing Flag-PHF1; assay type: cell-based; settings: stably expressing Flag-PHF1 vs empty vector; H3K27me3 to total H3; two experiments
Method in brief: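 Mouse ES cells (ww6), grown on fibroblasts or with recombinant LIF, transduced with virus carrying pRTF vector (empty or Flag-PHF1); Flag-PHF1 clones selected. ChIP on 500 μg cross-linked chromatin with anti-H3 or anti-H3K27me3; qPCR with primers near the transcription start site. H3K27me3 expressed as ratio to total H3 to correct for nucleosome density; two separate ChIP experiments.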

[3] = test system: MYT1 promoter, HEK293T cells; test: ChIP at the MYT1 promoter in HEK293T cells; assay type: cell-based; settings: upon overexpression of PHF1; normalized to H3
Method in brief: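 HEK293T cells were transiently transfected with empty vector, wild-type HA-PHF1 or W41A/Y47A mutants, then fixed 48 h later (1×10^7 cells, 1% formaldehyde, 14 min, room temperature). Chromatin was sonicated to ~500 bp and immunoprecipitated with 4 μg antibody and Protein A magnetic beads. qPCR was run in triplicate with 7 MYT1 primer sets (−1680 to 866 around TSS). Fold-enrichment = IgG-subtracted %Input ÷ that of reference gene PCLB4. Data are mean ± SD of three biological replicates.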

HEK293T cells = assay type: cell-based; settings: HA-tagged PHF1, 48 hours after transfection, compared with empty vector
Method in brief: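 HEK293T cells were grown in DMEM with 10% FBS and penicillin/streptomycin. They were transiently transfected using polyethylenimine with full-length human PHF1 (C-terminal HA tag, pIRES2-EGFP; wild type, W41A or Y47A) or empty plasmid as negative control. Whole-cell lysates were collected 48 h post-transfection for Western blot with rabbit antibodies to HA, histone H3, H3K27me3 and H3K36me3.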

O=C(c1cc(Cc2n[nH]c(=O)c3ccccc23)ccc1F)N1CCN(C(=O)C2CC2)CC1 [AZD2281] was tested, and the “poly (ADP-ribose) PAR polymer” value [1] was “decrease in poly (ADP-ribose) PAR polymer” and the “accumulation of XRCC1 at single stranded breaks” value (XRCC1) was “loss of accumulation”.

With C[C@H](N)C(=O)N[C@@H](CCCNC(=N)N)C(=O)N[C@H](C(=O)N[C@@H](CCCC[N+](C)(C)C)C(=O)N[C@@H](CCC(N)=O)C(=O)N[C@H](C(=O)N[C@@H](C)C(=O)N[C@@H](CCCNC(=N)N)C(=O)N[C@@H](CCCCN)C(=O)N[C@@H](CO)C(=O)N[C@H](C(=O)NCC(=O)O)[C@@H](C)O)[C@@H](C)O)[C@@H](C)O [H3K4me3] the “times weaker binding than H3K36me3 (trimethylated at other lysine residues)” value (PHF1 Tudor (WT); relative to H3K36me3, ITC or NMR (Fig. 3a)) was ~8 times and the “NMR chemical shift / resonance perturbations in PHF1 Tudor” value (PHF1 Tudor (WT)) was “slightly different patterns of chemical shift changes”.

For CC(C)[C@H](NC(=O)CNC(=O)CNC(=O)[C@@H](NC(=O)[C@H](C)N)[C@@H](C)O)C(=O)N[C@@H](CCCC[N+](C)(C)C)C(=O)N[C@@H](CCCCN)C(=O)N1CCC[C@H]1C(=O)N[C@@H](Cc1c[nH]cn1)C(=O)N[C@@H](CCCNC(=N)N)C(=O)O [H3K36me3] (H-ATGGV[Lys(Me3)]KPHR-OH; N-terminus and C-terminus assumed), the “effect of W41A substitution on binding to H3K36me3” value (PHF1 Tudor W41A) was “disrupted binding”, the “NMR chemical shift / resonance perturbations in PHF1 Tudor” value (PHF1 Tudor (WT)) was “large chemical shift perturbations” and the “effect of Y47A substitution on binding to H3K36me3” value (PHF1 Tudor Y47A) was “disrupted binding”. For the same molecule, the “association of PHF1 Tudor in pull-down” value (GST-fusion PHF1 Tudor) was “associated most strongly”.

B1: Flag-PHF1: Flag-tagged PHF1 stably expressed in mouse ES cells (protein, UniProt Q9Z1B8 1-559, looked up)
PHD finger protein 1: MAQLPRLSRLGAPSLWDPASPAPTSGPRPRLWEGQDVLARWTDGLLYLGTIKKVDSAREVCLVQFEDDSQFLVLWKDISPAALPGEELLCCVCRSETVVPGNRLVSCEKCRHAYHQDCHVPRAPAPGEGEGASWVCRQCVFAIATKRGGALKKGPYARAMLGMKLSLPYGLKGLDWDAGHLSNRQQSYCYCGGPGEWNLKMLQCRSCLQWFHEACTQCLSKPLLYGDRFYEFECCVCRGGPEKVRRLQLRWVDVAHLVLYHLSVCCKKKYFDFDREILPFTSENWDSLLLGELSDTPKGERSSQLLSALNSHKDRFISGREIKKRKCLFGLHARTPPPVELLTGDGAPTSFPSGQGPGGGVSRPLGKRWRSEPEPLRRRQKGKVEELGPPTAAHSRHGSREQRALQASVSPPPPSPNQSYEGSSGYNFRPTDARCLPSSPIRMFASFHPSASTAGTSGDSEPPDRSPLGLHIGFPTDTPKSSPHSVTASSSSVPALTPGFSRHSPPSPLCRSLSPGTGGGVRGGVSYLSRGDPVRVLARRVRPDGSVQYLVEWGGGGIF
modifications: Flag tag
In the case of B1, the “H3K27me3 level at HoxA4 and HoxA11” value [2] is reported as “comparable H3K27me3 level” and the “H3K27me3 signal at Oct4 and Nanog” value [2] is reported as “reproducible decrease of the H3K27me3 signal”.

B2: wild type PHF1: full length hPHF1 expressed in HEK293T (HA-tag) or K562 cells (Flag) (protein, UniProt O43189 1-567, looked up)
chain: MAQPPRLSRSGASSLWDPASPAPTSGPRPRLWEGQDVLARWTDGLLYLGTIKKVDSAREVCLVQFEDDSQFLVLWKDISPAALPGEELLCCVCRSETVVPGNRLVSCEKCRHAYHQDCHVPRAPAPGEGEGTSWVCRQCVFAIATKRGGALKKGPYARAMLGMKLSLPYGLKGLDWDAGHLSNRQQSYCYCGGPGEWNLKMLQCRSCLQWFHEACTQCLSKPLLYGDRFYEFECCVCRGGPEKVRRLQLRWVDVAHLVLYHLSVCCKKKYFDFDREILPFTSENWDSLLLGELSDTPKGERSSRLLSALNSHKDRFISGREIKKRKCLFGLHARMPPPVEPPTGDGALTSFPSGQGPGGGVSRPLGKRRRPEPEPLRRRQKGKVEELGPPSAVRNQPEPQEQRERAHLQRALQASVSPPSPSPNQSYQGSSGYNFRPTDARCLPSSPIRMFASFHPSASTAGTSGDSGPPDRSPLELHIGFPTDIPKSAPHSMTASSSSVSSPSPGLPRRSAPPSPLCRSLSPGTGGGVRGGVGYLSRGDPVRVLARRVRPDGSVQYLVEWGGGGIF
modifications: full-length HA or Flag tag
With B2 the “H3K27me3 levels at MYT1” value [3] was “substantially reduced” and the “global level of H3K27me3” value (HEK293T cells) was “decrease in the global level of H3K27me3”.

B3: W41A: PHF1 mutant impaired in H3K36me3 binding; HA-tagged, GFP-fusion or in Flag-PHF1-PRC2 complex according to the test (protein, UniProt O43189 1-567, looked up, variant W41A)
PHD finger protein 1: MAQPPRLSRSGASSLWDPASPAPTSGPRPRLWEGQDVLARATDGLLYLGTIKKVDSAREVCLVQFEDDSQFLVLWKDISPAALPGEELLCCVCRSETVVPGNRLVSCEKCRHAYHQDCHVPRAPAPGEGEGTSWVCRQCVFAIATKRGGALKKGPYARAMLGMKLSLPYGLKGLDWDAGHLSNRQQSYCYCGGPGEWNLKMLQCRSCLQWFHEACTQCLSKPLLYGDRFYEFECCVCRGGPEKVRRLQLRWVDVAHLVLYHLSVCCKKKYFDFDREILPFTSENWDSLLLGELSDTPKGERSSRLLSALNSHKDRFISGREIKKRKCLFGLHARMPPPVEPPTGDGALTSFPSGQGPGGGVSRPLGKRRRPEPEPLRRRQKGKVEELGPPSAVRNQPEPQEQRERAHLQRALQASVSPPSPSPNQSYQGSSGYNFRPTDARCLPSSPIRMFASFHPSASTAGTSGDSGPPDRSPLELHIGFPTDIPKSAPHSMTASSSSVSSPSPGLPRRSAPPSPLCRSLSPGTGGGVRGGVGYLSRGDPVRVLARRVRPDGSVQYLVEWGGGGIF
modifications: HA, GFP or Flag tag
In the case of B3, the “global level of H3K27me3” value (HEK293T cells) is reported as “no effect on the H3K27me3 level”.

B4: Y47A: PHF1 mutant impaired in H3K36me3 binding; HA-tagged, GFP-fusion or in Flag-PHF1-PRC2 complex according to the test (protein, UniProt O43189 1-567, looked up, variant Y47A)
PHD finger protein 1: MAQPPRLSRSGASSLWDPASPAPTSGPRPRLWEGQDVLARWTDGLLALGTIKKVDSAREVCLVQFEDDSQFLVLWKDISPAALPGEELLCCVCRSETVVPGNRLVSCEKCRHAYHQDCHVPRAPAPGEGEGTSWVCRQCVFAIATKRGGALKKGPYARAMLGMKLSLPYGLKGLDWDAGHLSNRQQSYCYCGGPGEWNLKMLQCRSCLQWFHEACTQCLSKPLLYGDRFYEFECCVCRGGPEKVRRLQLRWVDVAHLVLYHLSVCCKKKYFDFDREILPFTSENWDSLLLGELSDTPKGERSSRLLSALNSHKDRFISGREIKKRKCLFGLHARMPPPVEPPTGDGALTSFPSGQGPGGGVSRPLGKRRRPEPEPLRRRQKGKVEELGPPSAVRNQPEPQEQRERAHLQRALQASVSPPSPSPNQSYQGSSGYNFRPTDARCLPSSPIRMFASFHPSASTAGTSGDSGPPDRSPLELHIGFPTDIPKSAPHSMTASSSSVSSPSPGLPRRSAPPSPLCRSLSPGTGGGVRGGVGYLSRGDPVRVLARRVRPDGSVQYLVEWGGGGIF
modifications: HA, GFP or Flag tag
In the case of B4, the “global level of H3K27me3” value (HEK293T cells) is reported as “no effect on the H3K27me3 level”.
